Reference: ChEMBL document CHEMBL3867440, “Hernandezine, a Bisbenzylisoquinoline Alkaloid with Selective Inhibitory Activity against Multidrug-Resistance-Linked ATP-Binding Cassette Drug Transporter ABCB1” (J Nat Prod, 2016)

What was measured:
HEK293 = test: Inhibition of human wild-type ABCG2 transfected in HEK293 cells assessed as potentiation of mitoxantrone-induced cytotoxicity by measuring mitoxantrone resistance ratio at 3000 nM after 72 hrs by CCK8 assay relative to parental HEK293 cells
KB-V1 [1] = test: Induction of apoptosis in human KBV1 cells assessed as late apoptotic cells at 1 uM after 48 hrs by Annexin V-FITC/propidium iodide staining based FACS analysis (reference value: 7.6%); assay type: functional
[2] = molecular target: T1, ATP-dependent translocase ABCB1 (Homo sapiens, UniProt P08183); test: Inhibition of ABCB1 in human KBV1 cells assessed as potentiation of vincristine-induced cytotoxicity by measuring vincristine resistance ratio at 1000 nM after 72 hrs by MTT assay relative to parental KB-3-1 cells (reference value: 356); assay type: cell-based; conditions: kbv1, 72 h, 1 µM
T1 sequence (P08183 whole entry): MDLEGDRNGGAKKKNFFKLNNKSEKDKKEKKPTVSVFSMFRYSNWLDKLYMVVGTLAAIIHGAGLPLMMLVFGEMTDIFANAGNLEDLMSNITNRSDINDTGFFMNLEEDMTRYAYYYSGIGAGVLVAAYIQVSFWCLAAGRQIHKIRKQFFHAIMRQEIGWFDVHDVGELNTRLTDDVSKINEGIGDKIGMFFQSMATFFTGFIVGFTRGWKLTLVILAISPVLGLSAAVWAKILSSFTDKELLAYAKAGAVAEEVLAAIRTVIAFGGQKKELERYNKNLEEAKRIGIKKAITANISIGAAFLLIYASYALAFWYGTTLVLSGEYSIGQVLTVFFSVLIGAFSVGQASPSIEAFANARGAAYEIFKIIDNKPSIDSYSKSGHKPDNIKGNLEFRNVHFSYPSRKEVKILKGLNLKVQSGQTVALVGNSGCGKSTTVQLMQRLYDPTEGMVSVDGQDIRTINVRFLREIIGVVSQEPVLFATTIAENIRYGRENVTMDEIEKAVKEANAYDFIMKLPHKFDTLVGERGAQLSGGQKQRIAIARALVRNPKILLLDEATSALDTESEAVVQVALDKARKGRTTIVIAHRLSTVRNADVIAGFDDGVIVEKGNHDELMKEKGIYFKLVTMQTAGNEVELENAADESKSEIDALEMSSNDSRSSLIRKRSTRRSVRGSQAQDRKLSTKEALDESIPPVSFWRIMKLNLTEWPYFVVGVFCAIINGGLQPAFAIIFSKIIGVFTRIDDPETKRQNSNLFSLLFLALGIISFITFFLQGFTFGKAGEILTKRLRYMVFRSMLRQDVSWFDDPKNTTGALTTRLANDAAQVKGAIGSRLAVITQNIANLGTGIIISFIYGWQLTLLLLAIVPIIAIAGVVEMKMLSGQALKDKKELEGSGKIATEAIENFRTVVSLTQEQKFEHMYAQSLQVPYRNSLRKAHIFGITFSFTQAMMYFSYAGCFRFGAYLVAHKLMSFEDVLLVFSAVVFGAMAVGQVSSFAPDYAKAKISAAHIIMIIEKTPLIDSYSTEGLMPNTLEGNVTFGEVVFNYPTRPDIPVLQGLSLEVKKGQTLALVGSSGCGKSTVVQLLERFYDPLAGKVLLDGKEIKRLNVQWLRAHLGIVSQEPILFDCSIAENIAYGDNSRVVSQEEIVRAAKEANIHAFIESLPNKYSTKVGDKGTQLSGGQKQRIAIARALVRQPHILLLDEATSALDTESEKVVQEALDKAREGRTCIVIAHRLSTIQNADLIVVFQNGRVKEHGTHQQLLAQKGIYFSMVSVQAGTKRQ
Outline: (§1)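 Cells were kept in drug-free DMEM with 10% FCS for 7 days before assay, then plated at 5000 cells/well for 24 h. Drug at various concentrations was added with a nontoxic fixed level of modulator for 72 h, and the read-out was MTT. IC50 came from fitted curves (≥3 experiments). RR = IC50 of the resistant line / IC50 of the parental line.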

[3] = molecular target: T1, ATP-dependent translocase ABCB1; test: Inhibition of ABCB1 in human KBV1 cells assessed as potentiation of colchicine-induced cytotoxicity by measuring colchicine resistance ratio at 1000 nM after 72 hrs by MTT assay relative to parental KB-3-1 cells (reference value: 55); assay type: cell-based; conditions: kbv1, 72 h, 1 µM
Outline: as §1

KB 3-1 [4] = test: Potentiation of colchicine-induced apoptosis in human KB-3-1 cells assessed as late apoptotic cells at 1 uM after 48 hrs by Annexin V-FITC/propidium iodide staining based FACS analysis (reference value: 25.7%); assay type: functional
KB 3-1 [5] = test: Induction of apoptosis in human KB-3-1 cells assessed as viable cells at 1 uM after 48 hrs by Annexin V-FITC/propidium iodide staining based FACS analysis (reference value: 88.4%); assay type: functional; conditions: KB 3-1, 48 h, read-out: Activity
KB 3-1 [6] = test: Potentiation of colchicine-induced apoptosis in human KB-3-1 cells assessed as early apoptotic cells at 1 uM after 48 hrs by Annexin V-FITC/propidium iodide staining based FACS analysis (reference value: 30.5%); assay type: functional
[7] = molecular target: T1, ATP-dependent translocase ABCB1; test: Inhibition of ABCB1 in human KBV1 cells assessed as potentiation of doxorubicin-induced cytotoxicity by measuring doxorubicin resistance ratio at 1000 nM after 72 hrs by MTT assay relative to parental KB-3-1 cells (reference value: 34); assay type: cell-based; conditions: kbv1, 72 h, 1 µM
Outline: as §1

KB-V1 [8] = test: Induction of apoptosis in human KBV1 cells assessed as viable cells at 1 uM after 48 hrs by Annexin V-FITC/propidium iodide staining based FACS analysis (reference value: 86.1%); assay type: functional; conditions: KB-V1, 48 h, read-out: Activity
KB 3-1 [9] = test: Induction of apoptosis in human KB-3-1 cells assessed as early apoptotic cells at 1 uM after 48 hrs by Annexin V-FITC/propidium iodide staining based FACS analysis (reference value: 5.1%); assay type: functional
KB 3-1 [10] = test: Induction of apoptosis in human KB-3-1 cells assessed as necrotic cells at 1 uM after 48 hrs by Annexin V-FITC/propidium iodide staining based FACS analysis (reference value: 0.7%); assay type: functional
KB 3-1 [11] = test: Induction of apoptosis in human KB-3-1 cells assessed as late apoptotic cells at 1 uM after 48 hrs by Annexin V-FITC/propidium iodide staining based FACS analysis (reference value: 5.8%); assay type: functional
KB 3-1 [12] = test: Potentiation of colchicine-induced apoptosis in human KB-3-1 cells assessed as necrotic cells at 1 uM after 48 hrs by Annexin V-FITC/propidium iodide staining based FACS analysis (reference value: 4.9%); assay type: functional
KB 3-1 [13] = test: Potentiation of colchicine-induced apoptosis in human KB-3-1 cells assessed as viable cells at 1 uM after 48 hrs by Annexin V-FITC/propidium iodide staining based FACS analysis (reference value: 38.9%); assay type: functional; conditions: KB 3-1, 48 h, read-out: Activity
KB-V1 [14] = test: Induction of apoptosis in human KBV1 cells assessed as necrotic cells at 1 uM after 48 hrs by Annexin V-FITC/propidium iodide staining based FACS analysis (reference value: 1%); assay type: functional
[15] = molecular target: T1, ATP-dependent translocase ABCB1; test: Inhibition of human ABCB1 transfected in HEK293 cells assessed as potentiation of doxorubicin-induced cytotoxicity by measuring doxorubicin resistance ratio at 1000 nM after 72 hrs by CCK8 assay relative to parental HEK293 cells (reference value: 96); assay type: cell-based; conditions: hek293, 72 h, 1 µM
KB-V1 [16] = test: Induction of apoptosis in human KBV1 cells assessed as early apoptotic cells at 1 uM after 48 hrs by Annexin V-FITC/propidium iodide staining based FACS analysis (reference value: 5.3%); assay type: functional
[17] = molecular target: T1, ATP-dependent translocase ABCB1; test: Inhibition of ABCB1 in human NCI-ADR-RES cells assessed as potentiation of doxorubicin-induced cytotoxicity by measuring doxorubicin resistance ratio at 1000 nM after 72 hrs by MTT assay relative to parental OVCAR8 cells (reference value: 46); assay type: cell-based; conditions: ovcar-8, 72 h, 1 µM
Outline: as §1

[18] = molecular target: T1, ATP-dependent translocase ABCB1; test: Inhibition of ABCB1 in human NCI-ADR-RES cells assessed as potentiation of colchicine-induced cytotoxicity by measuring colchicine resistance ratio at 1000 nM after 72 hrs by MTT assay relative to parental OVCAR8 cells (reference value: 59); assay type: cell-based; conditions: ovcar-8, 72 h, 1 µM
Outline: as §1

[19] = molecular target: T1, ATP-dependent translocase ABCB1; test: Inhibition of ABCB1 in human NCI-ADR-RES cells assessed as potentiation of vincristine-induced cytotoxicity by measuring vincristine resistance ratio at 1000 nM after 72 hrs by MTT assay relative to parental OVCAR8 cells (reference value: 435); assay type: cell-based; conditions: ovcar-8, 72 h, 1 µM
Outline: as §1

SMILES	Ratio (HEK293)	Activity (KB-V1 [1]) [%]	Ratio [2]	Ratio [3]	Activity (KB 3-1 [4]) [%]	viability at 1 µM (KB 3-1 [5]) [%]	Activity (KB 3-1 [6]) [%]	Ratio [7]	viability at 1 µM (KB-V1 [8]) [%]	Activity (KB 3-1 [9]) [%]	Activity (KB 3-1 [10]) [%]	Activity (KB 3-1 [11]) [%]	Activity (KB 3-1 [12]) [%]	viability at 1 µM (KB 3-1 [13]) [%]	Activity (KB-V1 [14]) [%]	Ratio [15]	Activity (KB-V1 [16]) [%]	Ratio [17]	Ratio [18]	Ratio [19]
COc1ccc2c3c([nH]c2c1)[C@H](C=C(C)C)N1C(=O)[C@@H]2CCCN2C(=O)[C@@H]1C3	7	–	–	–	–	–	–	–	–	–	–	–	–	–	–	–	–	–	–	–
COc1cc2c(cc1OC)CN(CCc1ccc(NC(=O)c3cc(OC)c(OC)cc3NC(=O)c3cnc4ccccc4c3)cc1)CC2 [TARIQUIDAR]	–	5.2	1	1	27	92.1	30.2	1	91.1	3.3	0.2	4.4	5.6	37.2	0.2	5	3.5	3	1	4
